Source: ChEMBL document CHEMBL1132694, “Discovery and structure-activity relationships of imidazole-containing tetrahydrobenzodiazepine inhibitors of farnesyltransferase” (J Med Chem, 1999)

These compounds were tested against T1, Protein farnesyltransferase (Homo sapiens, UniProt P49354+P49356) (assay: Inhibitory activity against human purified recombinant farnesyltransferase (hFT)). Details: not given.
Type: protein-complex assay
Procedure, shortened: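 Purified (>90%) recombinant human FT at 0.3 nM, with 10 μM ZnCl2. Activity was measured as incorporation of tritium from [3H]farnesyl pyrophosphate into recombinant human H-Ras. Result reported as IC50.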

| SMILES | IC50 [µM] |
| --- | --- |
| O=C(c1ccccc1OC(F)(F)F)N1CCN(Cc2cnc[nH]2)c2ccc(-c3ccncc3)cc2C1 | 0.024 |
| O=C(c1cccc2ccccc12)N1CCN(Cc2cncn2Cc2ccccc2)c2ccccc2C1 | 1.1 |
| COc1ccc(C(=O)C(=O)N2CCN(Cc3cnc[nH]3)c3ccc(-c4ccccc4)cc3C2)cc1 | 0.091 |
| O=C(c1cccc2ccccc12)N1CCN(Cc2cnc[nH]2)c2ccc(Br)cc2C1 | 0.228 |
| O=C(N1CCN(Cc2cnc[nH]2)c2ccccc2C1)N(c1ccccc1)c1ccccc1 | 1.2 |
| c1ccc(-c2ccc3c(c2)CN(Cc2cccc4ccccc24)CCN3Cc2cnc[nH]2)cc1 | 2.97 |
| Nc1ccc2c(c1)N(Cc1cnc[nH]1)CCN(C(=O)c1cccc3ccccc13)C2 | 1 |
| O=C(c1cccc2ccccc12)N1CCN(CCCc2ncc[nH]2)c2ccccc2C1 | 0.59 |
| COCC[C@H]1CN(C(=O)c2cccc3ccccc23)CCN1CCc1c[nH]cn1 | 3.2 |
| c1ccc(-c2ccc3c(c2)CN(c2nnnn2-c2ccccc2)CCN3Cc2cnc[nH]2)cc1 | 0.702 |
| NCCc1nc(CN2CCN(C(=O)c3cccc4ccccc34)Cc3ccccc32)c[nH]1 | 1.3 |

Other lines, results leading:

| IC50 [µM] | SMILES |
| --- | --- |
| 0.35 | Cc1cccc2c1N(Cc1c[nH]cn1)CCN(C(=O)c1cccc3ccccc13)C2 |
| 21 | O=C(c1cccc2ccccc12)N1CCN(Cc2ncc[nH]2)c2ccccc2C1 |

The compounds below were run against T1, Protein farnesyltransferase (assay: Inhibition of human purified recombinant farnesyltransferase (hFT) at 90 uM). Details: not given.
Type: protein-complex assay

| inhibition [%] | SMILES |
| --- | --- |
| 51 | COCC[C@H]1CN(C(=O)c2cccc3ccccc23)CCN1C(=O)c1c[nH]cn1 |

Each compound was assayed against T1, Protein farnesyltransferase (assay: Phenotypic reversion of H-Ras transformed NIH3T3 cells at 5 uM.). Details: Mus musculus.
Type: functional, cell-based

| SMILES | Reversion activity [%] |
| --- | --- |
| O=C(c1cccc2ccccc12)N1CCN(Cc2c[nH]cn2)c2ccc(C3CCCCC3)cc2C1 | 20 |
| c1ccc(-c2ccc3c(c2)CN(c2nnnn2-c2ccccc2)CCN3Cc2c[nH]cn2)cc1 | 0 |
| O=C(Nc1ccc2c(c1)N(Cc1c[nH]cn1)CCN(C(=O)c1cccc3ccccc13)C2)OC1CCCCC1 | 95 |
| c1ccc(-c2ccc3c(c2)CN(Cc2cccc4ccccc24)CCN3Cc2c[nH]cn2)cc1 | 0 |
| O=C(c1ccccc1OC(F)(F)F)N1CCN(Cc2c[nH]cn2)c2ccc(-c3ccncc3)cc2C1 | 95 |
| COc1ccc(C(=O)C(=O)N2CCN(Cc3c[nH]cn3)c3ccc(-c4ccccc4)cc3C2)cc1 | 90 |
| N#C/N=C(/Nc1ccc(Cl)cc1)N1CCN(Cc2c[nH]cn2)c2ccc(-c3ccccc3)cc2C1 | 5 |

Other lines, results leading:

| Reversion activity [%] | SMILES |
| --- | --- |
| 90 | O=C(c1ccccc1SCCO)N1CCN(Cc2c[nH]cn2)c2ccc(-c3ccccc3)cc2C1 |
| 40 | O=C(N1CCN(Cc2c[nH]cn2)c2ccc(-c3ccccc3)cc2C1)N1CCCc2ccccc21 |
| 90 | O=C(c1cccc2ccccc12)N1CCN(Cc2c[nH]cn2)c2ccc(-c3ccccc3)cc2C1 |
| 95 | COc1ccc2ccccc2c1C(=O)N1CCN(Cc2c[nH]cn2)c2ccc(-c3ccccc3)cc2C1 |
| 0 | CC(=O)Nc1ccc2c(c1)N(Cc1c[nH]cn1)CCN(C(=O)c1cccc3ccccc13)C2 |
| 0 | O=C(OCc1ccccc1)N1CCN(Cc2c[nH]cn2)c2ccc(-c3ccccc3)cc2C1 |
| 5 | O=C(c1cccc2ccccc12)N1CCN(Cc2c[nH]cn2)c2ccc(Br)cc2C1 |
| 35 | Cc1cccc2c1N(Cc1c[nH]cn1)CCN(C(=O)c1cccc3ccccc13)C2 |

The compounds below were run against T1, Protein farnesyltransferase (assay: Phenotypic reversion of H-Ras transformed NIH3T3 cells at 1.25/5 uM.). Details: Mus musculus.
Type: functional, cell-based

| Reversion activity [%] | SMILES |
| --- | --- |
| 0 | O=C(OCc1ccccc1)N1CCN(Cc2c[nH]cn2)c2ccc(-c3ccccc3)cc2C1 |

The compounds below were run on Mus musculus (assay: In vivo antitumor activity against Rat-1 tumors in mice at 10 mg/kg). Details: not given.
Type: functional
Procedure, shortened: (§1)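 Female athymic Balb/c-background mice (18-22 g) were implanted ip with 1 × 10^6 in vitro-propagated H-Ras-transformed Rat-1 fibroblasts. Dosing was ip, once daily for 7 days from day 1, with compound in 10% ethanol/sterile water given within 1 h of dissolution. Groups were typically 6 treated and 8 control mice. Read-out was median survival as %T/C, with ≥125% counted active (Gehan's generalized Wilcoxon test).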

| SMILES | T/C [%] |
| --- | --- |
| O=C(c1cccc2ccccc12)N1CCN(Cc2c[nH]cn2)c2ccc(-c3ccccc3)cc2C1 | 136 |

The compounds below were run against T1, Protein farnesyltransferase (assay: Phenotypic reversion of H-Ras transformed NIH3T3 cells by the compound at a concentration of 10 uM). Details: Mus musculus.
Type: functional, cell-based

| Reversion activity [%] | SMILES |
| --- | --- |
| 25 | O=C(c1ccccc1-c1ccccc1)N1CCN(Cc2c[nH]cn2)c2ccccc2C1 |
| 0 | O=C(c1cccc2ccccc12)N1CCN(Cc2c[nH]cn2)Cc2ccccc21 |

Each compound was assayed on Mus musculus (assay: In vivo antitumor activity against Rat-1 tumors in mice at 30 mg/kg). Details: not given.
Type: functional
Procedure, shortened: as §1

| SMILES | T/C [%] |
| --- | --- |
| O=C(c1cccc2ccccc12)N1CCN(Cc2c[nH]cn2)c2ccc(-c3ccccc3)cc2C1 | 96 |

What follows are compounds tested on Rat1 (assay: Inhibition of anchorage independent growth of H-Ras transformed Rat-1 cells.). Details: not given.
Type: functional, cell-based

| SMILES | EC50 [µM] |
| --- | --- |
| O=C(c1ccccc1-c1ccccc1)N1CCN(Cc2c[nH]cn2)c2ccccc2C1 | 0.7 |
| O=C(c1ccccc1SCCO)N1CCN(Cc2c[nH]cn2)c2ccc(-c3ccccc3)cc2C1 | 0.2 |
| O=C(c1cccc2ccccc12)N1CCN(Cc2c[nH]cn2)c2ccc(-c3ccccc3)cc2C1 | 1.6 |
| O=C(c1cccc2ccccc12)N1CCN(Cc2c[nH]cn2)Cc2ccccc21 | 3 |
| COc1ccc2ccccc2c1C(=O)N1CCN(Cc2c[nH]cn2)c2ccc(-c3ccccc3)cc2C1 | 0.55 |
| O=C(Nc1ccc2c(c1)N(Cc1c[nH]cn1)CCN(C(=O)c1cccc3ccccc13)C2)OC1CCCCC1 | 0.11 |
| O=C(c1ccccc1OC(F)(F)F)N1CCN(Cc2c[nH]cn2)c2ccc(-c3ccncc3)cc2C1 | 0.16 |
| Nc1ccc2c(c1)N(Cc1cnc[nH]1)CCN(C(=O)c1cccc3ccccc13)C2 | 2.4 |
| COc1ccc(C(=O)C(=O)N2CCN(Cc3c[nH]cn3)c3ccc(-c4ccccc4)cc3C2)cc1 | 0.9 |
| Cc1cccc2c1N(Cc1c[nH]cn1)CCN(C(=O)c1cccc3ccccc13)C2 | 12 |

Each compound was assayed against T1, Protein farnesyltransferase (assay: Phenotypic reversion of H-Ras transformed NIH3T3 cells at 1.25 uM). Details: Mus musculus.
Type: functional, cell-based

| SMILES | Reversion activity [%] |
| --- | --- |
| O=C(c1cccc2ccccc12)N1CCN(Cc2c[nH]cn2)c2ccc(C3CCCCC3)cc2C1 | 0 |
| c1ccc(-c2ccc3c(c2)CN(c2nnnn2-c2ccccc2)CCN3Cc2c[nH]cn2)cc1 | 0 |
| O=C(Nc1ccc2c(c1)N(Cc1c[nH]cn1)CCN(C(=O)c1cccc3ccccc13)C2)OC1CCCCC1 | 40 |
| c1ccc(-c2ccc3c(c2)CN(Cc2cccc4ccccc24)CCN3Cc2c[nH]cn2)cc1 | 0 |
| O=C(c1ccccc1OC(F)(F)F)N1CCN(Cc2c[nH]cn2)c2ccc(-c3ccncc3)cc2C1 | 85 |
| COc1ccc(C(=O)C(=O)N2CCN(Cc3c[nH]cn3)c3ccc(-c4ccccc4)cc3C2)cc1 | 0 |
| N#C/N=C(/Nc1ccc(Cl)cc1)N1CCN(Cc2c[nH]cn2)c2ccc(-c3ccccc3)cc2C1 | 0 |

The next lines start with the values.

| Reversion activity [%] | SMILES |
| --- | --- |
| 0 | O=C(c1ccccc1SCCO)N1CCN(Cc2c[nH]cn2)c2ccc(-c3ccccc3)cc2C1 |
| 0 | O=C(N1CCN(Cc2c[nH]cn2)c2ccc(-c3ccccc3)cc2C1)N1CCCc2ccccc21 |
| 0 | O=C(c1cccc2ccccc12)N1CCN(Cc2c[nH]cn2)c2ccc(-c3ccccc3)cc2C1 |
| 85 | COc1ccc2ccccc2c1C(=O)N1CCN(Cc2c[nH]cn2)c2ccc(-c3ccccc3)cc2C1 |
| 0 | CC(=O)Nc1ccc2c(c1)N(Cc1c[nH]cn1)CCN(C(=O)c1cccc3ccccc13)C2 |
| 0 | O=C(c1cccc2ccccc12)N1CCN(Cc2c[nH]cn2)c2ccc(Br)cc2C1 |
| 0 | Cc1cccc2c1N(Cc1c[nH]cn1)CCN(C(=O)c1cccc3ccccc13)C2 |

Each compound was assayed against T1, Protein farnesyltransferase (assay: Inhibition of human purified recombinant farnesyltransferase (hFT) at 15 uM). Details: not given.
Type: protein-complex assay

| inhibition [%] | SMILES |
| --- | --- |
| 55 | O=C(OCc1ccccc1)N1CCN(Cc2c[nH]cn2)c2ccc(-c3ccccc3)cc2C1 |
